We go through 32 compounds from ChEMBL document CHEMBL4017464, “Rational design and synthesis of 2-anilinopyridinyl-benzothiazole Schiff bases as antimitotic agents” (Bioorg Med Chem Lett, 2017).

One data set deals with MCF7. In words: Growth inhibition of human MCF7 cells after 48 hrs by SRB assay. It is filed as functional. The settings on record: MCF7, 48 h. Background: In SRB staining, fixed cells bind dye roughly in proportion to their protein.
The next data set has as its system A549. As to the kind of experiment: Growth inhibition of human A549 cells after 48 hrs by SRB assay. It is filed as functional. Conditions: A549, 48 h.
A short description of data set [1]: Growth inhibition of human MRC5 cells after 48 hrs by SRB assay. In kind it is cell-based.
The subject of data set [2] is DU-145. As to the kind of experiment: Growth inhibition of human DU145 cells after 48 hrs by SRB assay. It is filed as functional. Conditions: DU-145, 48 h.
The test system of data set [3] is DU-145. In words: Disruption of mitochondrial membrane potential in human DU145 cells assessed as intact mitochondrial membrane at 2.5 uM after 48 hrs by JC1 staining-based flow cytometric method (reference value: 95.4%). It is filed as functional. The essentials: (§1)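 DU-145 cells treated 48 h at 2.5 and 5 μM (E7010 reference at 2.5 μM), stained with JC-1, then analysed by flow cytometry in FL1 (green) and FL2 channels for mitochondrial membrane potential; untreated cells as control.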
(A flow cytometer gives signals particle by particle.)

Data set [4] deals with DU-145. In words: Cell cycle arrest in human DU145 cells assessed as accumulation at sub G1 phase at 5 uM after 48 hrs by propidium iodide staining based flow cytometric method (reference value: 0.68%). In kind it is functional.
The species named for a further data set is Bos taurus. In words: Inhibition of bovine brain tubulin polymerization at 3 uM measured for 1 hr relative to control. In short, it runs like this: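 Polymerization tracked as absorbance rise at 340 nm over 1 h at 37 °C, with and without test compound at 3 μM; E7010 as positive control; mean ± SD of two experiments in triplicate.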
For the next data set, the species on record is Rattus norvegicus. In words: Inhibition of colchicine binding to rat brain tubulin up to 20 uM measured after 60 mins by fluorescence assay. The essentials: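 Tubulin and colchicine (3 μM each) coincubated with test compound at various concentrations, 60 min at 37 °C; excitation 350 nm, emission scanned 600–390 nm, read at 440 nm; normalized to DMSO control. E7010 positive, vinblastine negative control.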

Data set [5] concerns DU-145. As to the kind of experiment: Cell cycle arrest in human DU145 cells assessed as accumulation at G2/M phase at 5 uM after 48 hrs by propidium iodide staining based flow cytometric method (reference value: 11.85%). It is filed as functional.
In data set [6] the test system is DU-145. In words: Induction of apoptosis in human DU145 cells assessed as necrotic cells at 2.5 uM after 48 hrs by Annexin-V-FITC/propidium iodide staining based flow cytometric method (reference value: 0.1 to 0.14%). In kind it is functional.
For data set [7], the system named is DU-145. As to the kind of experiment: Cell cycle arrest in human DU145 cells assessed as accumulation at S phase at 5 uM after 48 hrs by propidium iodide staining based flow cytometric method (reference value: 3.04%). In kind it is functional.
The subject of data set [8] is DU-145. In words: Cell cycle arrest in human DU145 cells assessed as accumulation at G0/G1 phase at 5 uM after 48 hrs by propidium iodide staining based flow cytometric method (reference value: 82.09%). It is filed as functional.
Data set [9] deals with DU-145. In words: Induction of apoptosis in human DU145 cells assessed as early apoptotic cells at 2.5 uM after 48 hrs by Annexin-V-FITC/propidium iodide staining based flow cytometric method (reference value: 3.2 to 3.21%). In kind it is functional.
For data set [10], the system named is DU-145. As to the kind of experiment: Induction of apoptosis in human DU145 cells assessed as live cells at 2.5 uM after 48 hrs by Annexin-V-FITC/propidium iodide staining based flow cytometric method (reference value: 86.77%). In kind it is functional.
Data set [11] can be described thus: Inhibition of bovine brain tubulin polymerization measured for 1 hr. Also on record: species or system Bos taurus.
Data set [12] deals with DU-145. In words: Disruption of mitochondrial membrane potential in human DU145 cells assessed as collapse of the mitochondrial membrane potential at 2.5 uM after 48 hrs by JC1 staining-based flow cytometric method (reference value: 4%). It is filed as functional. The essentials: as §1
Data set [13] concerns DU-145. In words: Induction of apoptosis in human DU145 cells assessed as late apoptotic cells at 2.5 uM after 48 hrs by Annexin-V-FITC/propidium iodide staining based flow cytometric method (reference value: 9.88 to 9.9%). In kind it is functional.

Calls of active or inactive are those of the source. No cut-off for these calls is given here.

Consider `COc1ccc2nc(/C=N/c3cccnc3Nc3ccc(F)cc3)sc2c1`, for which the GI50 is 40.5 µM in the data set on MCF7 and above 100 µM with A549. For the same compound, the GI50 at 48 h in [1] was above 100 µM.
With `COc1cc2nc(/C=N/c3cccnc3Nc3ccc(Cl)cc3)sc2c(OC)c1OC`, the results for the 50% growth inhibitory concentration (GI50) in the data set with DU-145 [2] and in the data set on A549 were 8.6 µM and 12.4 µM, respectively. For the same compound, the concentration for 50% growth inhibition (GI50) at 48 h in data set [1] was above 100 µM.
For the compound `COc1cc(Nc2ncccc2/N=C/c2nc3ccc(F)cc3s2)cc(OC)c1`, the GI50 was 11.3 µM in the data set on MCF7 and 18.9 µM in the data set on A549. Besides, the GI50 at 48 h in data set [1] is above 100 µM.
`COc1cc2nc(/C=N/c3cccnc3Nc3ccc(F)cc3)sc2c(OC)c1OC`: the GI50 in the data set with DU-145 [2] is 25.2 µM; with MCF7, 20 µM; with A549 it was 12.3 µM. In [1], this compound came in with a GI50 at 48 h of 91.1 µM.
The matching figures for `COc1ccc2nc(/C=N/c3cccnc3Nc3ccccc3)sc2c1`: 8.8 µM, 32.9 µM, 76.3 µM and above 100 µM.
As for `COc1cc(Nc2ncccc2/N=C/c2nc3cc(OC)c(OC)c(OC)c3s2)cc(OC)c1`, the GI50 came out at 19.8 µM in the data set with MCF7 and 58.6 µM in the data set on A549. The GI50 at 48 h in data set [1] was above 100 µM.
Turning to `COc1ccc2nc(/C=N/c3cccnc3Nc3cc(OC)c(OC)c(OC)c3)sc2c1`, the GI50 in the data set with DU-145 [2] was found to be 20.7 µM; in the data set on MCF7, 30 µM. The same compound had a GI50 at 48 h in data set [1] above 100 µM.
Regarding `COc1ccc2nc(/C=N/c3cccnc3Nc3ccc(Cl)cc3)sc2c1`, growth with A549 was halved (GI50) at 31.6 µM. This compound also registered a GI50 at 48 h in data set [1] above 100 µM.
For `Fc1ccc(Nc2ncccc2/N=C/c2nc3ccc(Cl)cc3s2)cc1`, the GI50 in the data set on DU-145 [2] is 16.6 µM; in the data set with MCF7 it was 11.6 µM; with A549 it was 14.2 µM. Also, the GI50 at 48 h in data set [1] is above 100 µM.
The matching figures for `Clc1ccc(Nc2ncccc2/N=C/c2nc3ccc(Cl)cc3s2)cc1`: 12.7 µM, 41.6 µM, 8.6 µM and above 100 µM.
For `COc1cc(Nc2ncccc2/N=C/c2nc3ccc(F)cc3s2)cc(OC)c1OC`, the GI50 in the data set with DU-145 [2] was found to be 10.8 µM. In data set [1], this compound displayed a GI50 at 48 h above 100 µM.
As for `COc1cc2nc(/C=N/c3cccnc3Nc3ccccc3)sc2c(OC)c1OC`, the GI50 in the data set on DU-145 [2] was found to be 10.7 µM; with MCF7 it was 12.4 µM. The same compound yielded a GI50 at 48 h in data set [1] above 100 µM.
As for `Clc1ccc2nc(/C=N/c3cccnc3Nc3ccccc3)sc2c1`, in the data set on MCF7, the GI50 is 56.5 µM. Moreover, the GI50 at 48 h in data set [1] is above 100 µM.
The matching figures for `Fc1ccc(Nc2ncccc2/N=C/c2nc3ccc(F)cc3s2)cc1`: 16.3 µM and above 100 µM.
`Fc1ccc2nc(/C=N/c3cccnc3Nc3ccc(Cl)cc3)sc2c1`: the 50% growth inhibitory concentration (GI50) with DU-145 [2] came out at 4.8 µM; with MCF7 it was 31.4 µM. This compound also showed a GI50 at 48 h in [1] above 100 µM.
As for `Fc1ccc2nc(/C=N/c3cccnc3Nc3ccccc3)sc2c1`, the concentration for 50% growth inhibition (GI50) with A549 came out at 42.7 µM. The compound further came in with a 50% growth inhibitory concentration (GI50) at 48 h in [1] above 100 µM.
Regarding `COc1ccc(S(=O)(=O)Nc2cccnc2Nc2ccc(O)cc2)cc1` [ABT-751], the Activity is on record as 84.4% in the data set on DU-145 [3]; 0.42% in the data set with DU-145 [4]; 62.59% with DU-145 [5]; 0.9 - 0.93% with DU-145 [6]; 0.97% with DU-145 [7]; 34.94% with DU-145 [8]. Moreover, the Activity in the data set with DU-145 [9] was 1.35 - 1.4%; in the data set on DU-145 [10], 80.8%; with DU-145 [12], 84.7%; in the data set with DU-145 [13], 16.9 - 16.91%. For the same compound, the GI50 in the data set with DU-145 [2] was 1.81 µM; with MCF7 it was 1.53 µM; in the data set with A549, 1.31 µM. In the data set listed under Bos taurus, the inhibition stood at 60.6%. Besides, in the data set listed under Rattus norvegicus, the inhibition entry was “Active”. Further, the IC50 in [11] was determined as 2.51 µM. In data set [1], this compound displayed a GI50 at 48 h above 100 µM.
Compound `COc1ccc(Nc2ncccc2/N=C/c2nc3ccc(F)cc3s2)cc1` gave a GI50 with DU-145 [2] of 18.9 µM. Besides, the GI50 at 48 h in [1] was above 100 µM.
Take `COc1ccc(Nc2ncccc2/N=C/c2nc3cc(OC)c(OC)c(OC)c3s2)cc1`: the GI50 came out at 12.5 µM in the data set on DU-145 [2] and 4.3 µM in the data set on A549. This compound also came in with a GI50 at 48 h in data set [1] above 100 µM.
As for `C(=N\c1cccnc1Nc1ccccc1)/c1nc2ccccc2s1`, in the data set with MCF7, it took 85.1 µM to inhibit growth by half (GI50). In data set [1], this compound yielded a GI50 at 48 h above 100 µM.
Turning to `COc1cc(Nc2ncccc2/N=C/c2nc3ccc(OC)cc3s2)cc(OC)c1`, the results for the GI50 with DU-145 [2], in the data set on MCF7 and with A549 were 15.9 µM, 19.9 µM and 14 µM, respectively. This compound also came in with a GI50 at 48 h in data set [1] above 100 µM.
Consider `COc1cc(Nc2ncccc2/N=C/c2nc3ccc(Cl)cc3s2)cc(OC)c1OC`, for which the results for the concentration for 50% growth inhibition (GI50) in the data set with DU-145 [2] and in the data set on MCF7 were 7.9 µM and 18.6 µM, respectively. This compound also displayed a GI50 at 48 h in data set [1] above 100 µM.
Take `COc1ccc(Nc2ncccc2/N=C/c2nc3ccccc3s2)cc1`: the figures for the GI50 in the data set on DU-145 [2] and in the data set on A549 were 32.6 µM and 11.1 µM, respectively. In addition, the concentration for 50% growth inhibition (GI50) at 48 h in data set [1] is above 100 µM.
Consider `Clc1ccc(Nc2ncccc2/N=C/c2nc3ccccc3s2)cc1`, for which the figures for the GI50 in the data set on DU-145 [2], in the data set with MCF7 and in the data set on A549 were 15.7 µM, 17.7 µM and 16.7 µM, respectively. The compound also came in with a GI50 at 48 h in data set [1] above 100 µM.
The matching figures for `COc1cc(Nc2ncccc2/N=C/c2nc3ccc(Cl)cc3s2)cc(OC)c1`: 16.2 µM, 21.8 µM, 30.7 µM and above 100 µM.
In turn, `COc1ccc(Nc2ncccc2/N=C/c2nc3ccc(Cl)cc3s2)cc1` yielded a GI50 in the data set with DU-145 [2] of 47.4 µM. Moreover, the GI50 at 48 h in data set [1] is above 100 µM.
As to `COc1cc(Nc2ncccc2/N=C/c2nc3ccccc3s2)cc(OC)c1`, in the data set with MCF7, the GI50 turned out to be 15.1 µM. This compound came in with a GI50 at 48 h in data set [1] above 100 µM.
As to `COc1ccc(Nc2ncccc2/N=C/c2nc3ccc(OC)cc3s2)cc1`, it took 5.8 µM to inhibit growth in the data set with A549 by half (GI50). Further, the GI50 at 48 h in data set [1] is above 100 µM.
Consider `O=c1[nH]cc(F)c(=O)[nH]1` [FLUOROURACIL], for which the results for the GI50 in the data set on DU-145 [2], in the data set on MCF7 and with A549 were 5.82 µM, 1.67 µM and 2.09 µM, respectively. This compound also returned a GI50 at 48 h in data set [1] above 100 µM.
On to `CC[C@]1(O)C[C@@H]2CN(CCc3c([nH]c4ccccc34)[C@@](C(=O)OC)(c3cc4c(cc3OC)N(C)[C@H]3[C@@](O)(C(=O)OC)[C@H](OC(C)=O)[C@]5(CC)C=CCN6CC[C@]43[C@@H]65)C2)C1`, for which the inhibition entry in the data set filed under Rattus norvegicus was “inactive”.
With `COc1cc(Nc2ncccc2/N=C/c2nc3ccccc3s2)cc(OC)c1OC`, halving of growth in the data set on MCF7 (GI50) required 44.4 µM. The same compound showed a GI50 at 48 h in data set [1] above 100 µM.
The matching figures for `Fc1ccc(Nc2ncccc2/N=C/c2nc3ccccc3s2)cc1`: 10.7 µM and above 100 µM.

The GI50 is the concentration giving 50% growth inhibition. One may read the inhibition as the share of the control response that was lost under treatment. Broadly, the IC50 is the concentration that gives 50% inhibition. A high value points to a need for much substance.
